Assay outcomes as filed in PubChem.
Apaf1 activ – human Apaf-1 activation; 330,000 tested, 0.31% active; activity change, negative = activation, % at 20 µM; O14727; Apaf-1 apoptosome caspase-3 activation, DEVD-Rh110 fluorescence; active compounds read low;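 active means activity change at or below -40% at 20 µM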
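Schedule: 30 min preincubation, 50 min reaction, room temperature / System: biochemical Apaf-1 apoptosome reconstitution / Medium: 20 mM HEPES pH 7.5 with CHAPS, BSA / Evaluation: Caspase-3 cleavage activity downstream of Apaf-1 activation / Detection: Caspase-3-released Rh110 fluorescence, 540 nm emission, 480 nm excitation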
Rh110 interf act – counter-screen for Apaf-1 activators: fluorescence interference. shares compounds with Apaf1 activ. Rh110 fluorescence interference, quenched caspase reaction, Ex480/Em540. fluorescence interference (activity change), % at 20 µM, hits read low. 980 tested, under 10 active. AID 504616;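 active means mean activity change at or below -40% when tested at 20 µM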
Apaf-1 act conf – Apaf-1 (human) activation, single-dose confirmed | shares compounds with Apaf1 activ | reconstituted apoptosome caspase-3 activity, DEVD-Rh110 fluorescence; active compounds read low | activity change, negative = activation, % at 20 µM | 980 tested, 5% active;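 active means mean activity change at or below -40%, meaning activation of 40% or more, at 20 µM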
Apaf1 act interf – counter-screen for Apaf-1 activators: fluorescence interference, dose response; shares compounds with Apaf1 activ; fluorescence interference counterscreen, Apaf-1 activator assay; EC50, µM; 55 tested, under 10 active; call rule not given here
The depositor's hits bear a star; . = not tested or not shown. Not all results are given here.

SMILES	Apaf1 activ	Rh110 interf act	Apaf-1 act conf	others
Cc1cccc(C)c1OCC(=O)N(Cc1ccco1)C1CCS(=O)(=O)C1 (stereo not given)	-378*	5	0
Cc1cccc(C(=O)N/N=C/c2ccncc2)c1	-45*	2	13
COC(=O)C(CCCCNC(=O)c1ccc([N+](=O)[O-])cc1)NC(=O)c1ccc([N+](=O)[O-])cc1 (stereo not given)	-48*	8	13
CCc1cccc(NC(=S)Nc2cccc3ccccc23)c1	79	.	.
CC1=CC2=NC(=O)/C(=C/c3coc4ccc(Cl)cc4c3=O)C(=N)N2O1	-522*	-14	11
CCCCCCCCCCC[N+](C)(C)CC/C=C1/c2ccccc2Sc2ccc(Cl)cc21	75	.	.
C#CCOCCOCCOCCNc1nc(N2CCN(C(=O)[C@H](Cc3cc4ccccc4[nH]3)n3cc([C@@H](N)C(C)CC)nn3)CC2)nc(N2CCN(C(=O)[C@H](CCCCN)n3cc([C@@H](N)CC(C)C)nn3)CC2)n1 (stereo not given in full)	41	.	.
Cn1c(=O)c2cc(NCc3ccccc3)nnc2n(C)c1=O	94	.	.
O=[N+]([O-])c1cc2c(cc1C=Nc1ccccc1)OCO2	48	.	.
CCN(CC)C(=O)N1CCN(S(=O)(=O)c2ccccc2)CC1	-81*	-2	11
CCc1cc[n+](C2=C([O-])c3ccccc3C(=O)/C2=N\S(=O)(=O)c2cccs2)cc1	68	.	.
C#CCOCCOCCOCCNc1nc(N2CCN(C(=O)[C@H]([C@@H](C)CC)n3cc(CCCCN)nn3)CC2)nc(N2CCN(C(=O)[C@H]([C@@H](C)CC)n3cc(CCCN=C(N)N)nn3)CC2)n1	46	.	.
COc1cc2c(C#N)c(N3CCCCC3)nc(N)c2c(N)n1	97	.	.
COc1cc(/C=C2\C(=O)N(c3ccc(S(N)(=O)=O)cc3)N=C2C)ccc1OC(=O)c1ccco1	91	.	.
Oc1cccc(/C=N/Nc2cc(N3CCCC3)nc(N3CCCC3)n2)c1	97	.	.
O=[N+]([O-])c1cccc(OCc2cn3cccnc3n2)c1	-66*	10	3
COc1ccc(Cl)cc1NC(=O)C(C)N1CCN(C/C=C/c2ccccc2)CC1 (stereo not given)	43	.	.
Cc1cc(/C=N/n2cnnc2)c(C)n1-c1ccc(OCc2ccc(Cl)cc2Cl)cc1	46	.	.
Nc1cc2nsnc2cc1Br	98	.	.
CCC1Oc2ccccc2N(CC(=O)NC2CCCCC2C)C1=O (stereo not given)	-224*	7	15
COc1ccc(-c2ccc(C(c3c(C)[nH][nH]c3=O)c3c(C)[nH][nH]c3=O)o2)c([N+](=O)[O-])c1	75	.	.
Cn1c(=O)c2c(SCC(=O)NC3CCCC3)nc(CC(C)(C)C)nc2n(C)c1=O	-508*	0	8
COC(=O)c1c(C(=O)OC)c2cccc3cc(-c4ccccc4)c4ccc1c4n32	65	.	.
O=C(NCCCCCCNC(=O)OC1CCS(=O)(=O)C1)OC1CCS(=O)(=O)C1 (stereo not given)	-48*	8	4
C#CCOCCOCCOCCNc1nc(N2CCN(C(=O)[C@H](CCCN=C(N)N)n3cc(C(N)[C@@H](C)CC)nn3)CC2)nc(N2CCN(C(=O)[C@H](CCCCN)n3cc([C@@H](N)[C@H](C)CC)nn3)CC2)n1 (stereo not given in full)	50	.	.
SMILES	Apaf1 activ	Rh110 interf act	Apaf-1 act conf	others
CCCCCCNC(=O)N[C@@H](C(=O)NCCC[C@H]1CN2C(=NC[C@@H]2Cc2ccccc2)N1CCc1cccc(OC)c1)C(C)C	54	.	.
O=C(N/N=C\C=C\c1ccc([N+](=O)[O-])o1)c1cccs1	49	.	.
CSc1ccc2c(c1)C(N1CCN(C)CC1)Cc1ccccc1S2 (stereo not given)	48	.	.
CCc1ccc(NC(=S)Nc2cccc3cnccc23)cc1	89	.	.
COc1ccc2c(c1OC)C(=O)OC2C1c2c(cc3c(c2OC)OCO3)CCN1C (stereo not given)	5	.	.
CCSc1nnc2nc3[nH]c4c(C)cccc4c3nn12	-76*	-9	5
O=[N+]([O-])c1cccnc1SCc1ccccc1	-514*	10	9
CCOC(=O)N1CCC(NC(=O)c2ccc3c(c2)sc2nc(-c4ccc(OC)cc4)cn23)CC1	44	.	.
Nc1c2c(nc3ccccc13)CCCC2	-4	.	.
CC1(c2ccc(OC(F)F)cc2)NC(=O)N(CC(=O)Nc2ccc(N3CCCCC3)cc2)C1=O (stereo not given)	53	.	.
COc1ccccc1C(C)NC(=O)C1CCN(S(=O)(=O)c2cccs2)CC1 (stereo not given)	-53*	13	14
CC(C)[C@H](CN1CCC[C@H]1CN1C(N)=NC[C@@H]1Cc1ccccc1)N1C[C@@H](Cc2ccccc2)N(CCc2ccc(Cl)c(Cl)c2)C1=N	82	.	.
CCCCN(CC)c1nc(N)c2c(N)nc(OCC)cc2c1C#N	98	.	.
COc1cc(NC(=O)c2ccnc(N)c2)cc(C(=O)Nc2cccc(C(F)(F)F)c2)c1	-261*	13	15
O=C(C[n+]1cccc(C(=O)N/N=C/c2ccc(Br)cc2)c1)c1ccccc1	50	.	.
COCCN(CCOC)Cc1c(O)ccc2c3c(c(=O)oc12)CCC3	-336*	3	4
O=C(C1CCCN(S(=O)(=O)c2cnc[nH]2)C1)N1CCN(Cc2ccccc2)CC1 (stereo not given)	40	.	.
COc1ccc(CNc2ccc3cn[nH]c3c2)c(OC)c1OC	46	.	.
CCn1c(=O)c2cc(C(=O)N(C)c3cc(C)ccc3OC)sc2c2ccccc21	53	.	.
N#Cc1c2c(c(-n3cnc4ccccc43)n3c1nc1ccccc13)CCC2	45	.	.
CN(C)c1ccc(NC2=C(Cl)C(=O)c3ccccc3C2=O)cc1	43	.	.
CC(=O)N1CCC(=O)Nc2ccc([N+](=O)[O-])cc21	-64*	5	10
Cc1c(/C=N/Nc2nc3ccccc3[nH]2)c2ccccc2n1C	43	.	.
Cc1ccc(F)c(NC(=S)Nc2cccc3ccccc23)c1	78	.	.
O=S(=O)(c1ccc(NC(=S)Nc2ccc(OC(F)F)cc2)cc1)N1CCOCC1	-66*	10	18
SMILES	Apaf1 activ	Rh110 interf act	Apaf-1 act conf	others
[O-]/C(=C(\C(=S)Nc1cccc2ccccc12)[n+]1ccccc1)c1ccc(Cl)s1	47	.	.
CNS(=O)(=O)Cc1ccc2[nH]cc(CCN(C)C)c2c1	1	.	.
CCOc1cc(/C=N/NC(=O)C(=O)NCCCOC(C)C)cc(Br)c1O	-173*	0	12
CCc1cc2c(=O)nc3n(c2s1)Cc1ccccc1/C3=C(/O)c1cccc([N+](=O)[O-])c1	-198*	0	24
CCN(CC(=O)Nc1c(F)cccc1F)C(=O)Cc1ccsc1	52	.	.
CC/C(=N/Nc1ccccc1C)c1cnnc(SC)n1	41	.	.
Cc1cccc(-n2ncc3c2CCCC3NC(=O)CN2CCCC2=O)c1C (stereo not given)	-203*	5	4
O=C(Nc1ccc2nc(-c3ccco3)c(-c3ccco3)nc2c1)NC1CC1	47	.	.
CCCCCCCNC(=O)C1(CC2CC(c3ccc(Cl)cc3)=NO2)CCNCC1 (stereo not given)	41	.	.
OCCN1CCN(CC/C=C2/c3ccccc3Sc3ccc(Cl)cc32)CC1	43	.	.
COc1ccc(S(=O)(=O)NCc2ccc3c(c2)cc(C)n3C)cc1	51	.	.
CSc1ccc(CN(C)C(=O)c2cccc(S(=O)(=O)NCc3ccccc3)c2)cc1	67	.	.
N#Cc1c(N)sc(=S)c2c1CCN(Cc1ccccc1)C2	96	.	.
